{
  "source": "paper PMC8585696",
  "about": "(Immunity, 2021)",
  "key": {"C57BL/6 mice [1]": {"system": "C57BL/6 mice", "test": "BALF inflammatory cell counts", "assay_type": "in vivo, mouse", "conditions": "C. albicans intranasal, inhibitor 10 or 20 μg/kg i.p., Figure 2I"}, "C57BL/6 mice [2]": {"system": "C57BL/6 mice", "test": "cytokines from lung by ELISA", "assay_type": "in vivo, mouse", "method_in_brief": "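C57BL/6 mice received 1 × 10^5 viable C. albicans intranasally every other day for 8 challenges. Fungal cells were thawed (>95% viable), washed and suspended in normal saline. Dkk-1 inhibitor (10 or 20 μg/kg) or recombinant mouse Dkk-1 (5 μg/kg) was given i.p. at each challenge. Lungs were taken 24 h after the last challenge, and cytokines in lung homogenate supernatants were measured by ELISA (TMB, 450 nm).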"}, "C. albicans": {"system": "C. albicans", "test": "lung fungal burden", "assay_type": "in vivo", "method_in_brief": "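Whole-lung C. albicans CFU was counted in C57BL/6 mice 24 h after the last of 8 intranasal challenges (1 × 10^5 viable cells in saline, every other day). Dkk-1 inhibitor or recombinant mouse Dkk-1 (5 μg/kg) was given i.p. together with each challenge.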"}, "Dkk-1": {"system": "Dkk-1", "conditions": "ref Chae et al., 2016; cited from earlier work"}, "[3]": {"system": "human platelets (platelet-rich plasma)", "test": "platelet aggregation assay", "assay_type": "cell-based", "conditions": "collagen 2.5 μg/mL or increasing candidalysin, 5 min, Figure S4G"}, "GP1bα [4]": {"system": "GP1bα", "conditions": "through the A1 domain; ref Azuma et al., 1991; cited from earlier work"}, "GP1bα [5]": {"system": "GP1bα", "test": "GP1bα pulldown from human platelet lysates", "assay_type": "binding", "conditions": "60 μg biotinylated bait, 1 h, 4°C, western blot; Figure 4E"}, "C57BL/6 mice [6]": {"system": "C57BL/6 mice", "test": "airway hyperresponsiveness", "assay_type": "in vivo, mouse", "conditions": "ece1Δ/Δ C. albicans intranasal; Dkk-1 5 μg/kg i.p.; Figure 3B"}, "[7]": {"system": "GATA3^+ Th2 and RORγt^+ Th17 cells", "test": "lung T cell quantitation by flow cytometry", "assay_type": "in vivo, mouse", "conditions": "ece1Δ/Δ C. albicans intranasal; Dkk-1 5 μg/kg i.p.; Figures 3F, 3G", "method_in_brief": "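Mice were challenged with C. albicans (1 × 10^5 viable cells) intranasally every other day ×8, with recombinant mouse Dkk-1 (5 μg/kg i.p.) at each challenge, and analyzed 24 h after the final challenge. Erythrocytes in total lung cells were lysed with ACK. Cells were stained for live/dead, CD45, CD3 and CD4, split into 3 groups, fixed and permeabilized, then stained for T-bet, GATA3 or RORγt. Results are given as percentages and absolute counts.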"}, "C57BL/6 mice [8]": {"system": "C57BL/6 mice", "test": "allergic airway disease overall", "assay_type": "in vivo, mouse", "conditions": "intraperitoneal route, no fungus; data not shown"}},
  "data": [
    {"molecule": "NCC1CCN(c2nccc(-c3ccc4ccccc4c3)n2)CC1", "note": "[WAY 262611]", "values": [
      {"measurement": "BALF eosinophilia under Dkk-1 inhibitor", "setting": "C57BL/6 mice [1]", "value": "most notably reducing BALF eosinophilia"},
      {"measurement": "BALF inflammatory cell recruitment under Dkk-1 inhibitor", "setting": "C57BL/6 mice [1]; dose-dependent", "value": "progressively reduced"},
      {"measurement": "secretion of IL-17 from whole lung under Dkk-1 inhibitor", "setting": "C57BL/6 mice [2]; C. albicans intranasal, inhibitor 10 or 20 μg/kg i.p., Figure 2J", "value": "inhibited secretion of IL-17"},
      {"measurement": "secretion of IL-1β, IL-6 and TNF under Dkk-1 inhibitor", "setting": "C57BL/6 mice [2]; C. albicans intranasal, inhibitor 10 or 20 μg/kg i.p., Figure 2K", "value": "not significantly affected"},
      {"measurement": "lung fungal burden under Dkk-1 inhibitor", "setting": "C. albicans; C. albicans intranasal, inhibitor i.p., Figure 2N", "value": "markedly elevated lung fungal burdens"},
      {"measurement": "block of Dkk-1 in vivo", "setting": "Dkk-1", "value": "previously shown to block this peptide in vivo"}
    ]},
    {"molecule": "collagen", "values": [
      {"measurement": "platelet aggregation in vitro", "setting": "[3]", "value": "in marked contrast to the activating GPIIb/IIIa ligand collagen"}
    ]},
    {"molecule": "VWF A1A2A3 tridomain: recombinant human VWF A1, A2, A3 domains (Q1238-G1874) expressed in HEK293", "values": [
      {"measurement": "binding of VWF fragment to GP1bα", "setting": "GP1bα [4]", "value": "binds GP1bα through the A1 domain"}
    ]},
    {"molecule": "IFKIIISKIQIVMGLNGIPIKVAGSQNIGMI [scrambled control (SC) peptide]", "values": [
      {"measurement": "association with GP1bα from human platelet lysates", "setting": "GP1bα [5]", "value": "but not its scrambled control peptide"}
    ]},
    {"molecule": "Dkk-1: recombinant mouse Dkk-1 (5897-DK-010, R&D systems), Wnt pathway antagonist (protein, UniProt O54908 32-272, looked up) Dickkopf-related protein 1: TLNSVLINSNAIKNLPPPLGGAGGQPGSAVSVAPGVLYEGGNKYQTLDNYQPYPCAEDEECGSDEYCSSPSRGAAGVGGVQICLACRKRRKRCMRHAMCCPGNYCKNGICMPSDHSHFPRGEIEESIIENLGNDHNAAAGDGYPRRTTLTSKIYHTKGQEGSVCLRSSDCAAGLCCARHFWSKICKPVLKEGQVCTKHKRKGSHGLEIFQRCYCGEGLACRIQKDHHQASNSSRLHTCQRH", "values": [
      {"measurement": "airway hyperresponsiveness with exogenous Dkk-1", "setting": "C57BL/6 mice [6]", "value": "significantly enhanced airway hyperresponsiveness"},
      {"measurement": "secretion of lung Th2 cytokines, especially IL-4, and IL-17 with exogenous Dkk-1", "setting": "C57BL/6 mice [2]; ece1Δ/Δ C. albicans intranasal, Dkk-1 5 μg/kg i.p., Figure 3D", "value": "markedly enhanced"},
      {"measurement": "secretion of innate pro-inflammatory cytokines with exogenous Dkk-1", "setting": "C57BL/6 mice [2]; ece1Δ/Δ C. albicans intranasal, Dkk-1 5 μg/kg i.p., Figure 3E", "value": "did not influence the secretion of innate pro-inflammatory cytokines"},
      {"measurement": "recruitment to lung of GATA3^+ Th2 and RORγt^+ Th17 cells with exogenous Dkk-1", "setting": "[7]", "value": "markedly increase recruitment to lung"},
      {"measurement": "fungal lung burden with exogenous Dkk-1", "setting": "C. albicans; ece1Δ/Δ C. albicans intranasal, Dkk-1 5 μg/kg i.p., Figure 3H", "value": "significantly reduced"},
      {"measurement": "indices of allergic airway disease, Dkk-1 alone", "setting": "C57BL/6 mice [8]", "value": "no effect on any index of allergic airway disease"}
    ]}
  ]
}
